This note sets out measurements from ChEMBL document CHEMBL4152278 (Eur J Med Chem, 2018).

In series [1] the test system is Influenza A virus. Description: Antiviral activity against Influenza A virus (A/WSN/1933(H1N1)) infected in MDCK cells expressing wild type neuraminidase assessed as protection against virus-induced cytopathic effect after 48 hrs by CellTiter96 aqueous non-radioactive cell proliferation assay. The format is functional, organism-based. Summed up:
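Virus at 100 TCID50 was premixed with inhibitor at varied concentrations, then added to MDCK cells (1×10^5 cells/mL). Cells were held 48 h at 37 °C under 5% CO2. Cytopathic effect was read as MTS absorbance at 490 nm after 15 min. EC50 was taken from a curve fit of percent CPE versus concentration.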
Background: Damage to the host cells serves as the signal in cytopathic effect assays.

Series [2] deals with Influenza A virus. Description: Antiviral activity against Influenza A virus (A/WSN/1933(H1N1)) infected in BALB/c mouse assessed as increase in mouse survival rate at 1.2 umol/kg/day administered intranasally for 5 days and measured at day 21 relative to control. The format is functional, organism-based.
A short description of series [3]: Cytotoxicity against MDCK cells after 48 hrs by CellTiter96 aqueous non-radioactive cell proliferation assay. In kind it is cell-based, Canis lupus familiaris. The settings on record: dog.
The nature of series [4]: Half life in rabbit plasma by HPLC method. In kind it is ADME, cell-free, Oryctolagus cuniculus. In a few lines:
(§1)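 A 20 mM DMSO stock was diluted to 1 mM in buffer (50 mM HCl/KCl pH 1.3, acetate pH 4.1, phosphate pH 7.4 at 50 or 10 mM, borate pH 9.1, glycine pH 9.2), rat plasma or […]. Mixtures were shaken at 1000 rpm, 37 °C, and sampled over time for reversed-phase HPLC (214 or 254 nm). Half-life came from a pseudo-first-order fit; remaining parent was assessed at 96 h. Three runs for ZA derivatives, single for GOC derivatives.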

Series [5] is described as follows: Half life in HCl/KCl solution at pH 1.3 by HPLC method. In kind it is physicochemical. In a few lines: as §1
Series [6] can be described thus: Half life in glycine buffer at pH 9.2 by HPLC method. The format is physicochemical. Summed up:
as §1

Series [7] is described as follows: Metabolic stability in […] assessed as parent compound remaining after 96 hrs by HPLC method. The format is ADME, cell-free, Oryctolagus cuniculus. The conditions noted are these: rabbit, plasma; read-out: Stability.
Series [8] in a line: Half life in 10 mM phosphate buffer at pH 7.4 by HPLC method. In kind it is physicochemical. In a few lines: as §1
A short description of series [9]: Chemical stability in HCl/KCl solution at pH 1.3 assessed as parent compound remaining after 96 hrs by HPLC method. The format is physicochemical. The conditions noted are these: read-out: Stability. Summed up: as §1
Series [10] can be described thus: Half life in borate buffer at pH 9.1 by HPLC method. In kind it is physicochemical. In a few lines: as §1
Series [11] can be described thus: Half life in 50 mM phosphate buffer at pH 7.4 by HPLC method. The format is physicochemical. In a few lines: as §1
Series [12] in a line: Half life in rat plasma by HPLC method. In kind it is ADME, cell-free. Summed up:
as §1

Series [13] in a line: Half life in acetate buffer at pH 4.1 by HPLC method. In kind it is physicochemical. In a few lines: as §1
A short description of series [14]: Chemical stability in acetate buffer at pH 4.1 assessed as parent compound remaining after 96 hrs by HPLC method. The conditions noted are these: read-out: Stability. In kind it is physicochemical. In a few lines:
as §1

Series [15] relates to Influenza A virus. The series can be described thus: Antiviral activity against Influenza A virus (A/WSN/1933(H1N1)) infected in BALB/c mouse assessed as increase in mouse survival rate at 2.4 umol/kg/day administered intranasally for 5 days and measured at day 21 relative to control. In kind it is functional, organism-based. Summed up: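 Female BALB/c mice (4–5 weeks old), 10 per group. Drug was given by intranasal instillation twice daily for 5 days at 2.4 μmol/kg/day, with half the dose at each administration. Mice were infected intranasally with 10 MLD50 of A/WSN/1933 (H1N1) under zoletil anaesthesia, 4 h after the first dose. PBS placebo on the same schedule. Survival was followed daily and curves compared by log-rank test.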

Series [16] concerns Influenza A virus. The series can be described thus: Antiviral activity against Influenza A virus (A/WSN/1933(H1N1)) infected in BALB/c mouse assessed as mouse survival rate at 1.2 umol/kg/day administered intranasally for 5 days and measured at day 21 relative to control. The format is functional. The conditions noted are these: inhaled or nasal.
The nature of series [17]: Half life in human serum at 16 mg. In kind it is ADME, organism-based.
Series [18] relates to Influenza A virus. Description: Antiviral activity against Influenza A virus (A/WSN/1933(H1N1)) infected in BALB/c mouse assessed as protection against virus-induced infection at 48 umol/kg/day administered via oral gavage for 5 days. The format is functional, organism-based. In a few lines:
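Female BALB/c mice (4–5 weeks old), 10 per group. Drug was given by oral gavage twice daily for 5 days at 48 μmol/kg/day. Intranasal challenge with 10 MLD50 of A/WSN/1933 (H1N1) 4 h after the first dose. PBS placebo on the same schedule. Survival was observed daily and compared by log-rank (Mantel–Cox) test.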

Series [19] can be described thus: Drug uptake in MDCK cells at 100 uM after 48 hrs by LC-MS analysis. The settings on record: dog. The format is ADME, cell-based, Canis lupus familiaris. In a few lines:
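MDCK cells (2.5×10^6, grown overnight) were exposed to compound at 100 µM final in 2% FBS medium for 48 h, with a DMSO mock. Cells were washed, lysed in RIPA, methanol-precipitated at −80 °C and filtered (10 kDa cutoff). Parent and hydrolysis product were quantified by LC–MS/MS against calibration curves (0.03–300 µM) spiked into mock lysate.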

Structures are written as SMILES. Activity calls are given as the source filed them.

A word on the EC50: it is the midpoint of the concentration-response curve. Consider `CC(=O)N[C@H]1[C@H]([C@H](O)[C@H](O)CO)OC(C(=O)O)=C[C@@H]1NC(=N)N` [ZANAMIVIR], for which, in series [1], the EC50 turned out to be 27 nM. Besides, the outcome in series [2] was Active.
As a reminder, the CC50 is the concentration that lowers cell viability or growth by half. Regarding `CCC(CC)O[C@@H]1C=C(C(=O)O)C[C@H](N)[C@H]1NC(C)=O` [OSELTAMIVIR CARBOXYLATE], the EC50 in [1] is 16 nM. The 50% cytotoxic concentration (CC50) at 48 h in series [3] was above 100000 nM.
On to `CCC(CC)O[C@@H]1C=C(P(=O)(O)O)C[C@H](N/C(N)=N/C(=O)CSc2ccc3ccccc3c2)[C@H]1NC(C)=O`, for which, in series [1], the EC50 came out at 0.8 nM.
Regarding `CCC(CC)O[C@@H]1C=C(P(=O)(O)O)C[C@H](NC(=N)N)[C@H]1NC(C)=O`, the EC50 in series [1] was 3.8 nM.
The term half-life denotes the time in which the quantity being followed falls by half. A high value points to slow loss. For the molecule `CCC(CC)O[C@@H]1C=C(C(=O)O)C[C@H](N/C(N)=N/C(=O)[C@@H](C)c2ccc3cc(OC)ccc3c2)[C@H]1NC(C)=O`, the half-life in series [4] was above 96 h; in series [5] it was above 96 h; in series [6] it was 81.4 h; in [8], 69.7 h; in series [10], 76.7 h; in series [11], 64.9 h. For the same molecule, the EC50 in series [1] amounted to 2 nM. In addition, the remaining at 96 h is 76% in series [7] and above 75% in series [9]. The cytotoxic concentration (CC50) at 48 h in series [3] is above 100000 nM.
As to `CCC(CC)O[C@@H]1C=C(C(=O)O)C[C@H](NC(=N)N)[C@H]1NC(C)=O`, the EC50 in [1] amounted to 7 nM. Also, in [3], the cytotoxic concentration (CC50) at 48 h is above 100000 nM.
Consider `CCCCCCCC(=O)/N=C(\N)N[C@H]1C=C(C(=O)O)O[C@@H]([C@H](O)[C@H](O)CO)[C@@H]1NC(C)=O`, for which, in series [1], the EC50 worked out at 90 nM. Besides, the half-life in series [12] is 29.5 h; in [5], above 96 h; in series [13] it was above 96 h; in series [8], 56.8 h; in series [10] it was 26.1 h; in [11], 39.2 h. Moreover, the remaining at 96 h in series [14] and in series [9] was above 75% each time. Also, the outcome in series [15] was Active. In addition, the CC50 at 48 h in series [3] was above 100000 nM. The survival at 1.2 µmol/kg in series [16] came out at 100%.
For `CC(=O)N[C@H]1[C@H]([C@H](O)[C@H](O)CO)OC(C(=O)O)=C[C@@H]1N=C(N)N` [ZANAMIVIR], the half-life in series [17] was 2 to 5 h. Moreover, the CC50 at 48 h in series [3] is above 100000 nM.
For the molecule `COc1ccc2cc([C@H](C)C(=O)/N=C(\N)N[C@H]3C=C(C(=O)O)O[C@@H]([C@H](O)[C@H](O)CO)[C@@H]3NC(C)=O)ccc2c1`, the EC50 in series [1] turned out to be 140 nM. The values for the half-life in series [12] and in series [8] were 67.7 h and 67.2 h, respectively. Further, the half-maximal cytotoxic concentration (CC50) at 48 h in series [3] was above 100000 nM. The survival at 1.2 µmol/kg in series [16] came to 70%.
Regarding `CCOC(=O)C1=C[C@@H](OC(CC)CC)[C@H](NC(C)=O)[C@@H](N)C1`, the outcome in series [18] was Active.
Regarding `CCCCCCCC(=O)/N=C(\N)N[C@H]1CC(C(=O)O)=C[C@@H](OC(CC)CC)[C@@H]1NC(C)=O`, the half-life is 96 h in [4], above 96 h in [5], 22.4 h in series [6] and 18.1 h in series [10]. The EC50 in [1] turned out to be 1 nM. In addition, the remaining at 96 h in series [7] was 55%; in series [9], above 75%. Besides, the outcome in [18] was Active. Further, in series [19], the Drug uptake was determined as 1225 nM. For the same molecule, in series [3], the CC50 at 48 h was above 100000 nM.
